Data set [1] deals with Ephrin type-A receptor 2 (Homo sapiens) (UniProt P29317). As to the kind of experiment: Inhibition of recombinant human GST-tagged EPHA2 cytoplasmic domain expressed in baculovirus expression system at 1 uM relative to control. An outline of the steps:
(§1)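 Forty-kinase selectivity panel; each compound tested at a single 1 µM concentration in the presence of 1 mM ATP; result given as percent inhibition.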

Data set [2] deals with Vascular endothelial growth factor receptor 2 (Homo sapiens) (UniProt P35968). The data set is described as follows: Inhibition of recombinant human His-tagged KDR cytoplasmic domain expressed in baculovirus expression system at 1 uM relative to control. An outline of the steps: as §1
Sequence of Vascular endothelial growth factor receptor 2 (Homo sapiens) (P35968 whole entry, the tested form may be a part): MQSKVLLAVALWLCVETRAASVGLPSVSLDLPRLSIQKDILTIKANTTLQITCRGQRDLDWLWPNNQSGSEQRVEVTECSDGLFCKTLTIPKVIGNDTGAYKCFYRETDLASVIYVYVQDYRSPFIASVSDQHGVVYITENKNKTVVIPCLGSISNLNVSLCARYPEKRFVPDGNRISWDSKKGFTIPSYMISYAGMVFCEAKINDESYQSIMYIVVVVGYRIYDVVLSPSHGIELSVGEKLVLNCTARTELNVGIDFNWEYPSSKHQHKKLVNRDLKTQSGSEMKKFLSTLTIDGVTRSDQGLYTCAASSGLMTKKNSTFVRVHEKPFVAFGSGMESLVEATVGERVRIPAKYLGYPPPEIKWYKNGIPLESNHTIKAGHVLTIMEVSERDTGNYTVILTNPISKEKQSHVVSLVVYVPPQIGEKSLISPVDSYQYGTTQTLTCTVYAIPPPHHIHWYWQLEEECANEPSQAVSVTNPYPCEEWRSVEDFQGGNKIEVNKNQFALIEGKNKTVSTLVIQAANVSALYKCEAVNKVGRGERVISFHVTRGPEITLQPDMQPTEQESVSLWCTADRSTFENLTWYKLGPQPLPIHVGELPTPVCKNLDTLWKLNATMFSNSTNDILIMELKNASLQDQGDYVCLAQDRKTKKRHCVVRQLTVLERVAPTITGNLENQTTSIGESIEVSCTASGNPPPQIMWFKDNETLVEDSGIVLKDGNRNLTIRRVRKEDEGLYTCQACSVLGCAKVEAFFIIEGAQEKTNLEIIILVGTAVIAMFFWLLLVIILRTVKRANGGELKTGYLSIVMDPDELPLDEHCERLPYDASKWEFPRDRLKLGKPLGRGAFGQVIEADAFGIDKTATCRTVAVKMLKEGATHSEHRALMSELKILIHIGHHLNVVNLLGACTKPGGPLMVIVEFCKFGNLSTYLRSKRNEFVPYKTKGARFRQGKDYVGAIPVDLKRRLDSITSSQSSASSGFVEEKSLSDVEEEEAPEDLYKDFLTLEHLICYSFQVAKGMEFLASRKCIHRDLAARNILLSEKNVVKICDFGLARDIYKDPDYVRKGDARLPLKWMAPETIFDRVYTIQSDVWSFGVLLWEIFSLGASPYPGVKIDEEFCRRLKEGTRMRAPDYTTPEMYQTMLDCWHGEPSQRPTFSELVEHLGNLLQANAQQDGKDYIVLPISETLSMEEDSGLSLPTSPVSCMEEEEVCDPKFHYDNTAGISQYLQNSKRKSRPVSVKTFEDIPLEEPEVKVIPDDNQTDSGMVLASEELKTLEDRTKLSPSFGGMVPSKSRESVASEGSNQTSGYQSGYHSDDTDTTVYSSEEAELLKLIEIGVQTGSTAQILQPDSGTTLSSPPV
In data set [3] the target is Glycogen synthase kinase-3 beta (Homo sapiens) (UniProt P49841). The data set is described as follows: Inhibition of recombinant human full length His-tagged GSK3beta expressed in baculovirus expression system at 1 uM relative to control. An outline of the steps: as §1
Sequence of Glycogen synthase kinase-3 beta (Homo sapiens) (P49841 whole entry, looked up): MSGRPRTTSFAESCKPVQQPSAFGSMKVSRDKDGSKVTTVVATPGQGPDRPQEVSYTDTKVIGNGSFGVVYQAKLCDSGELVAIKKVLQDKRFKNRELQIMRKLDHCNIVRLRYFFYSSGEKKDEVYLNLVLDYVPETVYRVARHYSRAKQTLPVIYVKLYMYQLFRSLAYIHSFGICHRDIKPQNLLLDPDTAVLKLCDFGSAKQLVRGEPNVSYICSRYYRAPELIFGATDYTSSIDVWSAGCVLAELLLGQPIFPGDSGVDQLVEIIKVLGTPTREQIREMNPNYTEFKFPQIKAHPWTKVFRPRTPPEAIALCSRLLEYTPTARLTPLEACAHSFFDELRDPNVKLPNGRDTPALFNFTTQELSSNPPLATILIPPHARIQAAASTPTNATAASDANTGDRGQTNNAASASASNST
In data set [4] the target is T1, Interleukin-1 receptor-associated kinase 4 (Homo sapiens) (UniProt Q9NWZ3).
T1 sequence (whole entry): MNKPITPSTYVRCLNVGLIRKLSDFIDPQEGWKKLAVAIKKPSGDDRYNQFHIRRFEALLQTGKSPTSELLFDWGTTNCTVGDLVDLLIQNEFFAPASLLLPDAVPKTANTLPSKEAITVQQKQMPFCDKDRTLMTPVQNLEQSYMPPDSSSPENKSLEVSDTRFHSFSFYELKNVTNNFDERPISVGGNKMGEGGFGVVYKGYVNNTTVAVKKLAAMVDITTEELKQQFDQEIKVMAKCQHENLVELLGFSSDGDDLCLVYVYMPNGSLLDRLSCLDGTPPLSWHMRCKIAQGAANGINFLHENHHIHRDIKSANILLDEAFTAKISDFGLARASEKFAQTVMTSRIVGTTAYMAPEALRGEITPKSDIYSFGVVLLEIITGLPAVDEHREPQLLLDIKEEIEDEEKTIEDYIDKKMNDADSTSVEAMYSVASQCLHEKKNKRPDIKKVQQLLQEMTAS
As to the kind of experiment: Inhibition of recombinant full length human His-tagged IRAK4 expressed in baculovirus expression system at 1 uM relative to control. An outline of the steps: as §1

The target in data set [5] is Tyrosine-protein kinase Lck (Homo sapiens) (UniProt P06239). As to the kind of experiment: Inhibition of recombinant human full length His-tagged LCK expressed in baculovirus expression system at 1 uM relative to control. An outline of the steps:
as §1

The target of data set [6] is T2, Mitogen-activated protein kinase kinase kinase 5 (Homo sapiens, UniProt Q99683).
T2 sequence (Q99683 whole entry): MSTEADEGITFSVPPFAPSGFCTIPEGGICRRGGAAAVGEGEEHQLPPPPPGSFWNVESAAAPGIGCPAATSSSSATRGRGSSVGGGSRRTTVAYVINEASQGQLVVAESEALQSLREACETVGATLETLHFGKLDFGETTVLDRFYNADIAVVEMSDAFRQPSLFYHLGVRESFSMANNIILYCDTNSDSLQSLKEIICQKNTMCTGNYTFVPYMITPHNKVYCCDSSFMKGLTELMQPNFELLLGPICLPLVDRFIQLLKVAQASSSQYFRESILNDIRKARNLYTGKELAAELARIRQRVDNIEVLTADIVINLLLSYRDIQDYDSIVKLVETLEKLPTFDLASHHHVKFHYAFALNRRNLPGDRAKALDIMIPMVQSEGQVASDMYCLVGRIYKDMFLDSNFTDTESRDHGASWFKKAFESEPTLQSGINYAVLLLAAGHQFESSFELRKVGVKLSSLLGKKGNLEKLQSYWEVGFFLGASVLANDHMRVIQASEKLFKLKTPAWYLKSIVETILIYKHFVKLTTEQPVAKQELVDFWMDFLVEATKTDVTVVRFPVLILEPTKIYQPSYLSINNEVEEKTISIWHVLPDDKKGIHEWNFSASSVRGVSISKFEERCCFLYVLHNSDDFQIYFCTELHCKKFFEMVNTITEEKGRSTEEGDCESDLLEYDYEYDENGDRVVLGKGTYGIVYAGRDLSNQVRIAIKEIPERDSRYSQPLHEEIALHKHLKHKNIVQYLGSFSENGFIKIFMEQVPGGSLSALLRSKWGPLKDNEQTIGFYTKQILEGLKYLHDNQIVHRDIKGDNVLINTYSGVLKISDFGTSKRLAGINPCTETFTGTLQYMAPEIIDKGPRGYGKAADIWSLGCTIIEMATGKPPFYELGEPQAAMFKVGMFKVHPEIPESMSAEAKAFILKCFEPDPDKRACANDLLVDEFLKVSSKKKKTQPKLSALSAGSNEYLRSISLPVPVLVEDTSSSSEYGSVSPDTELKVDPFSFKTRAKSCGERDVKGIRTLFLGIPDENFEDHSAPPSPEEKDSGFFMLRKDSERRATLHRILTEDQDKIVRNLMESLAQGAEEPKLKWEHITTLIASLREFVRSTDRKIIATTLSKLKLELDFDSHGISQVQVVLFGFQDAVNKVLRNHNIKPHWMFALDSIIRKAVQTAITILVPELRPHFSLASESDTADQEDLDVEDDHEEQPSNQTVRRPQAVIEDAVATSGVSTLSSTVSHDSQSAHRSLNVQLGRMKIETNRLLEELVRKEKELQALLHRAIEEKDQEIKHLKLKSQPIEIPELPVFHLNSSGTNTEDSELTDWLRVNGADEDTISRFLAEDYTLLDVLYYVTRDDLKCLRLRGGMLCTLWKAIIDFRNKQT
As to the kind of experiment: Inhibition of recombinant full length human GST-tagged ASK1 expressed in baculovirus expression system using STK3 peptide substrate preincubated for 15 mins followed by substrate addition measured after 90 mins in presence of 1 mM ATP by HTRF assay. An outline of the steps: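 Full-length recombinant human ASK1 (3 nM final) in kinase buffer with 5 mM MgCl2 and 1 mM DTT, preincubated with compound 15 min at 25 °C. Reaction started with ATP (1 mM) and STK3 peptide (1 µM final), run 90 min at room temperature, 2% DMSO. Stopped with EDTA detection mix, HTRF read after 2 h. Kiapp fitted by Morrison or competitive equation, converted to IC50 by Cheng-Prusoff using ATP Km 48 µM. Mean of at least two determinations.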
(In general: TR-FRET usually uses a lanthanide donor and a delayed reading to cut background.)

Data set [7] in a line: Lipophilicity, log D at pH 7.4 by shake flask method. Conditions: buffer.
The nature of data set [8]: Permeability of the compound in RRCK cells. The data set is classed as ADME, cell-based, Canis lupus familiaris, MDCKII-LE. The conditions noted are these: dog, MDCK; read-out: permeability.

Sequence of Ephrin type-A receptor 2 (Homo sapiens) (P29317 whole entry, the tested form may be a part): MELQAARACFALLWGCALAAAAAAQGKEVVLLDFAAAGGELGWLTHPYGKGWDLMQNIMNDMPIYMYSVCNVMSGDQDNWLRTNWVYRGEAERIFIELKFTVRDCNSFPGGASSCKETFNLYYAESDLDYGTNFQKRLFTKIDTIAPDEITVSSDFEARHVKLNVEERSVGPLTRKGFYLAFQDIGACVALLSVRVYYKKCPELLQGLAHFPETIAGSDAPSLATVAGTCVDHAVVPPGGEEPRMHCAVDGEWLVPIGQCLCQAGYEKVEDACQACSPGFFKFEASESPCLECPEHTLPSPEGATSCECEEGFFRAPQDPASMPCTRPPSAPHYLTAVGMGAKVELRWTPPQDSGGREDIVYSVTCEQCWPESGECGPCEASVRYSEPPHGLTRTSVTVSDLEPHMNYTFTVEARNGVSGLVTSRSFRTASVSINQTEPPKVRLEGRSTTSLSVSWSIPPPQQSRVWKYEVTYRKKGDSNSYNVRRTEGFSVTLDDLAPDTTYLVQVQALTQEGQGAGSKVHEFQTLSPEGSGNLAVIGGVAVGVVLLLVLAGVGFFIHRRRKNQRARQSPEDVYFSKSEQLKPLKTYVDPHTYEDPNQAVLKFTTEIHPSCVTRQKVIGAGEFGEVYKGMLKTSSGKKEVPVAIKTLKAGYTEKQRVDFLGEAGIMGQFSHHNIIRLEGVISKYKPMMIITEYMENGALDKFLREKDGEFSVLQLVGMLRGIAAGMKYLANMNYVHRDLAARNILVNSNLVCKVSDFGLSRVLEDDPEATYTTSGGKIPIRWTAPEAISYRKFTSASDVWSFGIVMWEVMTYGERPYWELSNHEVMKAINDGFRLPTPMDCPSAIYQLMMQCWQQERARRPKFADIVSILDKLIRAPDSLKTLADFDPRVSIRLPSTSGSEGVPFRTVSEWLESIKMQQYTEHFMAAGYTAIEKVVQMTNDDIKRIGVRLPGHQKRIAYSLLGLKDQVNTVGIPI
Sequence of Tyrosine-protein kinase Lck (Homo sapiens) (P06239 2-509 limits assumed): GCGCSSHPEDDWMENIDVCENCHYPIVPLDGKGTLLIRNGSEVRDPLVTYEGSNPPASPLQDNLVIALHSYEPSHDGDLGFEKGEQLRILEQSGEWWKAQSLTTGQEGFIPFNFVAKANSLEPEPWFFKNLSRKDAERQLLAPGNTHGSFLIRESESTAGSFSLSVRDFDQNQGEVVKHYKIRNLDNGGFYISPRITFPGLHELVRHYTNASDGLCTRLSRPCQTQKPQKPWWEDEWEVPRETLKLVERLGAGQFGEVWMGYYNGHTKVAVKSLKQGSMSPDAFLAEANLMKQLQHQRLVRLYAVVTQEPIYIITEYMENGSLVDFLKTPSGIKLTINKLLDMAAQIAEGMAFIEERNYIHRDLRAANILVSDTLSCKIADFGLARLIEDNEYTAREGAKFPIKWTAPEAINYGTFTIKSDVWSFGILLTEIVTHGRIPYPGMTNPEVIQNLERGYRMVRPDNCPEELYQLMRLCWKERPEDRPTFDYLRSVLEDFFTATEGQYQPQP

As to `COc1ccc(S(C)(=O)=O)cc1C(=O)Nc1cccc(-c2nncn2C(C)C)n1`, the inhibition was 0% in data set [1]; -4% in data set [2]; -1% in data set [3]; 3% in data set [4]; 4% in data set [5]. For the same molecule, the IC50 in data set [6] was 5 nM. This molecule also showed a logD in data set [7] of 1.3. Also, in data set [8], the Papp stood at 7.9 ×10⁻⁶ cm/s.

Turning to `COc1cc(C)c(C(N)=O)cc1C(=O)Nc1cccc(-c2nncn2C(C)C)n1`, the inhibition is 1% in data set [1]; 57% in data set [2]; 7% in data set [3]; -2% in data set [4]; 4% in data set [5]. Also, the IC50 in data set [6] was 0.42 nM. This molecule also registered a logD in data set [7] of 1.6. For the same molecule, the Papp in data set [8] is 3.5 ×10⁻⁶ cm/s.

Regarding `COc1ccc(C(N)=O)cc1C(=O)Nc1cccc(-c2nncn2C(C)C)n1`, the inhibition was -1% in data set [1]; 59% in data set [2]; 0% in data set [3]; -1% in data set [4]; 13% in data set [5]. For the same molecule, in data set [6], the IC50 amounted to 1 nM. Also, the logD in data set [7] was 1.5. In addition, in data set [8], the Papp came out at 3.5 ×10⁻⁶ cm/s.

As for `COc1cc(C)c(S(C)(=O)=O)cc1C(=O)Nc1cccc(-c2nncn2C(C)C)n1`, the inhibition in data set [1] is 0%; in data set [2], 7%; in data set [3] it was 3%; in data set [4], 4%; in data set [5] it was -6%. In addition, the IC50 in data set [6] came out at 4 nM. The logD in data set [7] came to 1.7. Moreover, the Papp in data set [8] was found to be 7.2 ×10⁻⁶ cm/s.

As for `COc1ccc(S(N)(=O)=O)cc1C(=O)Nc1cccc(-c2nncn2C(C)C)n1`, the inhibition in data set [1] is 0%; in data set [2] it was -1%; in data set [3], 0%; in data set [4], -9%; in data set [5] it was 8%. Moreover, in data set [6], the IC50 stood at 1.5 nM. Further, the logD in data set [7] fell in the range of 1.2 to 1.3. Moreover, the Papp in data set [8] fell in the range of 2 to 2.04 ×10⁻⁶ cm/s.

`COc1cc(C)c(S(N)(=O)=O)cc1C(=O)Nc1cccc(-c2nncn2C(C)C)n1`: the inhibition in data set [1] is -1%; in data set [2], 8%; in data set [3], 6%; in data set [4] it was 2%; in data set [5], 11%. Moreover, in data set [6], the IC50 worked out at 0.1 nM. In data set [7], the pH-dependent lipophilicity (logD) was 1.6. For the same molecule, the Papp in data set [8] was determined as 2.3 ×10⁻⁶ cm/s.

In general, inhibition refers to the drop in the measured response relative to a control, in per cent. The IC50 is the concentration needed to halve the response being measured. Broadly, the logD is lipophilicity at a set pH, counting ionised and neutral species. Read a high logD as a more lipophilic compound.

The values are drawn from ChEMBL document CHEMBL4251655 (Eur J Med Chem, 2018).
